Results from ChEMBL document CHEMBL1125200, “Structure-activity relationships of estrogenic ligands: synthesis and evaluation of (17 alpha, 20E)- and (17 alpha, 20Z)-21-halo-19-norpregna-1,3,5(10),20-tetraene-3,17 beta-diols” (J Med Chem, 1991).

Tests used:
[1] = biological target: T1, Estrogen receptor (Rattus norvegicus) (UniProt P06211+Q62986); test: Relative binding affinity (RBA) for estrogen receptor of rat uterine cytosol at OC relative to Estradiol; assay type: protein assay
Procedure, shortened: (§1)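 Uterine cytosol from immature female Holtzman rats (21–25 days old), stored in liquid nitrogen. Competition assay with varying concentrations of unlabeled competitor against [³H]estradiol, incubated at 0–4 °C for 1–2 h. RBA is reported relative to estradiol (RBA = 100).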

[2] = biological target: T1, Estrogen receptor (Rattus norvegicus); test: Relative binding affinity (RBA) for estrogen receptor of rat uterine cytosol at 25 degree C relative to Estradiol; assay type: protein assay
Procedure, shortened: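 Cytosol source is the uterus of immature female Holtzman rats (21–25 days old), kept in liquid nitrogen. Graded concentrations of unlabeled ligand compete with [³H]estradiol during an 18 h incubation at 25 °C. RBA is expressed against estradiol set at 100.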

[3] = biological target: T1, Estrogen receptor (Rattus norvegicus); test: Relative binding affinity (RBA) for estrogen receptor in rat uterine cytosol at OC relative to Estradiol; details: Uterus; procedure, shortened: as §1
[4] = biological target: T2, Estrogen receptor (Ovis aries) (UniProt P49885+Q9TU15); test: Relative binding affinity (RBA) for estrogen receptor of lamb uterine cytosol at OC relative to Estradiol; assay type: protein assay
Procedure, shortened: (§2)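 Competitive estrogen receptor binding in lamb uterine cytosol, with estradiol as the standard ligand (RBA = 100). Incubation was at 0–4 °C for 1–2 h.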

[5] = biological target: T2, Estrogen receptor (Ovis aries); test: Relative binding affinity (RBA) for estrogen receptor in lamb uterine cytosol at OC relative to Estradiol; assay type: protein assay; details: Uterus; procedure, shortened: as §2

Row | Compound | relative binding affinity (RBA) [1] | RBA [2] | relative binding affinity (RBA) [3] | relative binding affinity (RBA) [4] | relative binding affinity (RBA) [5]
1 | C[C@]12CC[C@@H]3c4ccc(O)cc4CC[C@H]3[C@@H]1CC[C@@]2(O)/C=C\I | 77 | 62 |  |  | 
2 | C[C@]12CC[C@@H]3c4ccc(O)cc4CC[C@H]3[C@@H]1CC[C@@]2(O)/C=C/I | 202 | 776 |  |  | 
3 | C[C@]12CC[C@@H]3c4ccc(O)cc4CC[C@H]3[C@@H]1CC[C@@]2(O)/C=C\Br |  | 56 | 78 | 71 | 

The next lines start with the values.

Row | relative binding affinity (RBA) [1] | RBA [2] | relative binding affinity (RBA) [3] | relative binding affinity (RBA) [4] | relative binding affinity (RBA) [5] | Compound
4 |  | 89 | 102 | 115 |  | C[C@]12CC[C@@H]3c4ccc(O)cc4CC[C@H]3[C@@H]1CC[C@@]2(O)/C=C\Cl
5 | 126 | 199 |  |  | 74 | C[C@]12CC[C@@H]3c4ccc(O)cc4CC[C@H]3[C@@H]1CC[C@@]2(O)/C=C/Cl
6 | 195 | 661 |  |  | 117 | C[C@]12CC[C@@H]3c4ccc(O)cc4CC[C@H]3[C@@H]1CC[C@@]2(O)/C=C/Br
